Data from ChEMBL document CHEMBL1125337, “Synthesis and antibacterial activity of a series of basic amides of teicoplanin and deglucoteicoplanin with polyamines” (J Med Chem, 1992).
In brackets after ≈: the same amount, converted by molar mass.

What was measured:
Streptococcus pneumoniae = assay: Minimum inhibitory concentration against Streptococcus pneumoniae L 44; format: functional
Summary of the method: (§1)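 MIC (µg/mL) by microbroth dilution in Todd-Hewitt broth, final inoculum 10^4 cfu/mL, incubated 24 h at 37 °C in air.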

Escherichia coli [1] = assay: Efficacy of compound administered intravenously against Escherichia coli L47 Septicemia in mouse; format: functional; settings: iv
Summary of the method: (§2)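 Mouse septicemia from intraperitoneal injection of about 10^4 cells of E. coli L 47, about 100 times the 50% lethal dose. Groups of five to eight mice each got a single dose immediately after infection, by the route stated in the line. ED50 in mg/kg was calculated from percent survivors at each dose on day 7 (Spearman-Kärber).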

Streptococcus pyogenes [2] = assay: Minimum inhibitory concentration of compound was determined against Streptococcus pyogenes L 49 in mouse; format: functional
[3] = tested on: Staphylococcus haemolyticus; assay: Minimum inhibitory concentration against Staphylococcus haemolyticus L 602; format: functional
Summary of the method: (§3)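 MIC (µg/mL) by microbroth dilution in Iso-Sensitest broth; final inoculum 10^4 cfu/mL; 24 h at 37 °C in air.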

Staphylococcus aureus = assay: Minimum inhibitory concentration against Staphylococcus aureus L 165; format: functional; summary of the method: as §3
Escherichia coli [4] = assay: Minimum inhibitory concentration against Escherichia coli L 47; format: functional; summary of the method: as §3
Proteus vulgaris = assay: Minimum inhibitory concentration against Proteus vulgaris ATCC 881; format: functional; summary of the method: as §3
Enterococcus faecalis = assay: Minimum inhibitory concentration against Enterococcus faecalis ATCC 7080; format: functional
Summary of the method: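 Microbroth dilution MIC (µg/mL), final inoculum 10^4 cfu/mL, incubated 24 h at 37 °C in air.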

Escherichia coli [5] = assay: Efficacy of compound administered subcutaneously against Escherichia coli L47 Septicemia in mouse; format: functional; settings: sc; summary of the method: as §2
Streptococcus pyogenes [6] = assay: Minimum inhibitory concentration against Streptococcus pyogenes L 49; format: functional; summary of the method: as §1
Streptococcus pyogenes [7] = assay: Efficacy of compound administered subcutaneously against Streptococcus pyogenes L 49 Septicemia in mouse; format: functional; settings: sc
Summary of the method: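 Mice were infected intraperitoneally with about 10^5 Strep. pyogenes L 49 cells, about 100 times the 50% lethal dose. Groups of 5–8 mice were treated once right after challenge, by the route stated in the line. ED50 (mg/kg) was derived from percentage survival at each dose on day 7 (Spearman-Kärber).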

Mus musculus = organism: Mus musculus; assay: Number of survivors mouse to that of treated with compound; 7 out of 8 survived; format: functional
[8] = tested on: Staphylococcus epidermidis; assay: Minimum inhibitory concentration against Staphylococcus epidermidis ATCC 12228; format: functional; summary of the method: as §3
Pseudomonas aeruginosa = assay: Minimum inhibitory concentration against Pseudomonas aeruginosa ATCC 10145; format: functional; summary of the method: as §3
[9] = Association constant to Ac2-L-Lys-D-Ala-D-Ala determined at pH 9; Value ranges from 5E4-7.5E4
[10] = Association constant determined at pH 9; Value ranges from 5E4-7.5E4; format: ADME

Row | MIC (Streptococcus pneumoniae) | MIC (Streptococcus pyogenes [2]) | MIC (Staphylococcus aureus) | MIC (Escherichia coli [4]) | MIC (Proteus vulgaris) | MIC (Enterococcus faecalis) | MIC (Streptococcus pyogenes [6]) | MIC [8] | MIC (Pseudomonas aeruginosa) | Ka [9] | Ka [10] | Structure (SMILES) | ED50 (Escherichia coli [1]) | MIC [3] | ED50 (Escherichia coli [5]) | ED50 (Streptococcus pyogenes [7]) | Survivors (Mus musculus)
1 | 0.125 µg/mL (≈ 0.0942 µM) | 0.06 µg/mL (≈ 0.0452 µM) | 0.063 µg/mL (≈ 0.0475 µM) | 1 µg/mL (≈ 0.753 µM) | 32 µg/mL (≈ 24.1 µM) | 0.125 µg/mL (≈ 0.0942 µM) | 0.063 µg/mL (≈ 0.0475 µM) | 0.016 µg/mL (≈ 0.0121 µM) | 8 µg/mL (≈ 6.03 µM) | 75000 M⁻¹ | – | NCCN(CCN)CCNC(=O)[C@H]1NC(=O)[C@H]2NC(=O)[C@H](NC(=O)[C@@H]3NC(=O)[C@H]4NC(=O)[C@@H](Cc5ccc(c(Cl)c5)Oc5cc3cc(c5O)Oc3ccc(cc3Cl)[C@H]2O)NC(=O)[C@H](N)c2ccc(O)c(c2)Oc2cc(O)cc4c2)c2ccc(O)c(c2)-c2c(O)cc(O)cc21 | – | 0.063 µg/mL (≈ 0.0475 µM) | – | 1.25 mg/kg | –
2 | 0.125 µg/mL (≈ 0.0953 µM) | 0.13 µg/mL (≈ 0.0991 µM) | 0.063 µg/mL (≈ 0.048 µM) | 1 µg/mL (≈ 0.762 µM) | 32 µg/mL (≈ 24.4 µM) | 0.125 µg/mL (≈ 0.0953 µM) | 0.063 µg/mL (≈ 0.048 µM) | 0.032 µg/mL (≈ 0.0244 µM) | 8 µg/mL (≈ 6.1 µM) | – | 50000 M⁻¹ | NCCCNCCCNC(=O)[C@H]1NC(=O)[C@H]2NC(=O)[C@H](NC(=O)[C@@H]3NC(=O)[C@H]4NC(=O)[C@@H](Cc5ccc(c(Cl)c5)Oc5cc3cc(c5O)Oc3ccc(cc3Cl)[C@H]2O)NC(=O)[C@H](N)c2ccc(O)c(c2)Oc2cc(O)cc4c2)c2ccc(O)c(c2)-c2c(O)cc(O)cc21 | – | 0.125 µg/mL (≈ 0.0953 µM) | – | 1.65 mg/kg | –
3 | 0.125 µg/mL (≈ 0.0943 µM) | 0.06 µg/mL (≈ 0.0452 µM) | 0.063 µg/mL (≈ 0.0475 µM) | 2 µg/mL (≈ 1.51 µM) | 32 µg/mL (≈ 24.1 µM) | 0.125 µg/mL (≈ 0.0943 µM) | 0.063 µg/mL (≈ 0.0475 µM) | 0.063 µg/mL (≈ 0.0475 µM) | 8 µg/mL (≈ 6.03 µM) | 75000 M⁻¹ | – | NCCCCNCCCNC(=O)[C@H]1NC(=O)[C@H]2NC(=O)[C@H](NC(=O)[C@@H]3NC(=O)[C@H]4NC(=O)[C@@H](Cc5ccc(c(Cl)c5)Oc5cc3cc(c5O)Oc3ccc(cc3Cl)[C@H]2O)NC(=O)[C@H](N)c2ccc(O)c(c2)Oc2cc(O)cc4c2)c2ccc(O)c(c2)-c2c(O)cc(O)cc21 | – | 0.063 µg/mL (≈ 0.0475 µM) | – | 0.31 mg/kg | –

Row | Structure (SMILES) | MIC (Streptococcus pneumoniae) | MIC (Streptococcus pyogenes [2]) | MIC (Staphylococcus aureus) | MIC (Escherichia coli [4]) | MIC (Proteus vulgaris) | MIC (Enterococcus faecalis) | MIC (Streptococcus pyogenes [6]) | MIC [8] | MIC (Pseudomonas aeruginosa) | Ka [9] | Ka [10] | ED50 (Escherichia coli [1]) | MIC [3] | ED50 (Escherichia coli [5]) | ED50 (Streptococcus pyogenes [7]) | Survivors (Mus musculus)
4 | NCCCN(CCCN)CCCNC(=O)[C@H]1NC(=O)[C@H]2NC(=O)[C@H](NC(=O)[C@@H]3NC(=O)[C@H]4NC(=O)[C@@H](Cc5ccc(c(Cl)c5)Oc5cc3cc(c5O)Oc3ccc(cc3Cl)[C@H]2O)NC(=O)[C@H](N)c2ccc(O)c(c2)Oc2cc(O)cc4c2)c2ccc(O)c(c2)-c2c(O)cc(O)cc21 | 0.125 µg/mL (≈ 0.0913 µM) | 0.06 µg/mL (≈ 0.0438 µM) | 0.125 µg/mL (≈ 0.0913 µM) | 1 µg/mL (≈ 0.73 µM) | 128 µg/mL (≈ 93.5 µM) | 0.125 µg/mL (≈ 0.0913 µM) | 0.063 µg/mL (≈ 0.046 µM) | 0.008 µg/mL (≈ 0.00584 µM) | 8 µg/mL (≈ 5.84 µM) | – | – | < 40 mg/kg | 0.063 µg/mL (≈ 0.046 µM) | 40 mg/kg | 0.72 mg/kg | 7
